Columns and labels:
[1] = test system: RAW264.7; experiment: Antiinflammatory activity in mouse RAW264.7 cells assessed as inhibition of LPS-induced nitric oxide release pretreated for 15 mins before LPS challenge measured after 24 hrs by Griess method; type: functional, cell-based
Summary of the method: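 RAW 264.7 cells pre-incubated 15 min with compound (1–25 range in the table; 1, 5, 10, 25, 50 for dose-response) or DMSO vehicle, then LPS 250 ng/ml for 24 h. Nitrite in supernatant measured by Griess reagent, absorbance at 548 nm against NaNO2 standard. IC50 is the concentration giving 50% inhibition of NO release. Means ± SD of three independent experiments in triplicate.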

[2] = Cytotoxicity against LPS-stimulated mouse RAW264.7 cells assessed as cell viability at 1 to 25 uM pretreated for 15 mins before LPS challenge measured after 24 hrs by MTT assay; type: cell-based; conditions: LPS-stimulated RAW264.7 cells, read-out: Activity
Summary of the method: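 RAW 264.7 cells plated at 10⁵ cells/well, treated with compound at 1–25 in the presence of LPS 250 ng/ml for 24 h. MTT then added for 4 h at 37 °C, formazan extracted in DMSO, absorbance read at 540 nm. Viability expressed relative to untreated controls. Triplicate wells, at least three independent experiments.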

| SMILES | IC50 [1] [µM] | viability at 24 h, up to 25 µM [2] [%] | inhibition [1] |
| --- | --- | --- | --- |
| COC(=O)[C@]1(C)CCC[C@@]2(C)C3=CC[C@@H]4C[C@]3(C=C4C=O)CC[C@H]12 | 25 | 18 |  |
| C=C1C(=O)[C@@]23CC[C@@H]4[C@](C)(C(=O)OC)CCC[C@@]4(C)C2=CC[C@@H]1C3 | 10 | 50 |  |
| COC(=O)[C@]1(C)CCC[C@@]2(C)[C@@H]3CC[C@@H]4C[C@@]3(CC[C@@H]21)[C@H]1O[C@@]41C | 14 | 95 |  |
| C=C1[C@@H]2CC=C3[C@@](CC[C@@H]4[C@](C)(C(=O)OC)CCC[C@@]34C)(C2)[C@H]1O | > 25 | 67 |  |
| COC(=O)[C@]1(C)CCCC2(C)[C@@H]3CC[C@@H]4C[C@@]3(CC[C@@H]21)C[C@@]41CO1 (some centres undefined) | > 25 | 66 |  |
| COC(=O)[C@]1(C)CCC[C@@]2(C)[C@@H]3CC[C@@H]4C[C@]3(C=C4C=O)CC[C@@H]21 | 5 | 76 |  |
| COC(=O)[C@]1(C)CCC[C@]2(C)[C@@H]1CC[C@@]13C[C@@H](C[C@@H]4O[C@@]412)[C@]1(CO1)C3 | > 25 | 99 |  |
| C=C1C[C@@]23CC[C@H]4[C@@](C)(CCC[C@@]4(C)C(=O)O)[C@@H]2CCC1C3 (single isomer, unassigned) [KAURENOIC ACID] | > 25 | 70 |  |
| C=C1C[C@@]23CC[C@@H]4[C@](C)(C(=O)OCc5ccccc5)CCC[C@@]4(C)C2=CC[C@@H]1C3 [GRANDIFLORENIC ACID BENZYL ESTER] | > 25 | 23 |  |
| C=C1[C@@H]2CC[C@H]3[C@]4(C)CCC[C@@](C)(C(=O)O)[C@H]4CC[C@]3(C2)[C@H]1OC(C)=O | > 25 | 58 |  |
| C[C@@]12CCC[C@@](C)(C(=O)OCc3ccccc3)[C@H]1CC[C@]13CC(=O)O[C@H](CC[C@H]12)C3 | > 25 | 50 |  |
| C[C@@]1(CO)CCC[C@]2(C)[C@@H]1CC[C@@]13C[C@@H](CC[C@H]12)[C@@](C)(O)C3 | > 25 | 95 |  |
| COC(=O)[C@]1(C)CCC[C@@]2(C)[C@@H]3CC[C@@H]4C[C@]3(C=C4C)CC[C@@H]21 | > 25 | 100 |  |
| C=C1[C@H]2CC3=C([C@H](C2)[C@@H]1O)[C@]1(C)CCC[C@@](C)(C(=O)OC)[C@H]1CC3 | > 25 | 30 |  |
| COC(=O)[C@]1(C)CCC[C@@]2(C)[C@@H]3CC[C@@H]4C[C@@]3(CC[C@@H]21)C[C@]4(C)Cl | > 25 | 82 |  |
| COC(=O)[C@]1(C)CCC[C@@]2(C)[C@@H]3CC[C@@H]4C[C@@]3(CC[C@@H]21)C[C@]4(C)O | 25 | 52 |  |
| COC(=O)[C@]1(C)CCC[C@@]2(C)[C@@H]3CC[C@@H]4C[C@@]3(CC[C@@H]21)[C@@H](O)C4=O | > 25 | 95 |  |
| COC(=O)[C@]1(C)CCC[C@@]2(C)[C@@H]3CC[C@@H]4C[C@@]3(CC[C@@H]21)C[C@H]4C=O | > 25 | 90 |  |
| COC(=O)[C@]1(C)CCCC2(C)[C@@H]3CC[C@@H]4C[C@@]3(CC[C@@H]21)C[C@]41CO1 (some centres undefined) | > 25 | 90 |  |
| COC(=O)[C@]1(C)CCC[C@@]2(C)[C@@H]3CC[C@@H]4C[C@@]3(CC[C@@H]21)C(=O)[C@@]41CCN=N1 | > 25 | 48 |  |
| COC(=O)[C@]1(C)CCC[C@@]2(C)C3=CC[C@@H]4C[C@@]3(CC[C@H]12)C[C@H]4C | > 25 | 95 |  |
| C=C1C[C@@]23CC[C@H]4[C@@](C)(CCC[C@@]4(C)C(=O)OC[Si](C)(C)C)[C@@H]2CC[C@@H]1C3 | > 25 | 95 |  |

| SMILES | IC50 [1] [µM] | viability at 24 h, up to 25 µM [2] [%] | inhibition [1] |
| --- | --- | --- | --- |
| COC(=O)[C@]1(C)CCC[C@@]2(C)[C@@H]3CC[C@@H]4C[C@@]3(CC[C@@H]21)C[C@]41COS(=O)O1 (some centres undefined) | > 25 | 60 |  |
| C=C1[C@@H]2CC[C@H]3[C@]4(C)CCC[C@@](C)(C(=O)OC)[C@H]4CC[C@]3(C2)[C@H]1OC(C)=O | > 25 | 40 |  |
| COC(=O)[C@]1(C)CCC[C@@]2(C)C3=CC[C@@H]4C[C@@]3(CC[C@H]12)C[C@]4(O)COC(=O)c1ccco1 | 10 | 99 |  |
| COC(=O)[C@]1(C)CCC[C@@]2(C)[C@@H]3CC[C@@H]4C[C@@]3(CC[C@@H]21)CC4=O | > 25 | 98 |  |
| C=C1[C@@H]2CC=C3[C@@](CC[C@@H]4[C@](C)(C(=O)OC)CCC[C@@]34C)(C2)[C@H]1OC(C)=O | > 25 | 50 |  |
| C=C1C[C@@]23CC[C@@H]4[C@](C)(COS(=O)OC[C@]5(C)CCC[C@]6(C)[C@@H]5CC[C@]57CC(=C)[C@H](CC[C@H]56)C7)CCC[C@@]4(C)[C@@H]2CC[C@@H]1C3 | > 25 | 99 |  |
| C=C1C[C@@]23CC[C@@H]4[C@](C)(COC(C)=O)CCC[C@@]4(C)C2=CC[C@@H]1C3 | 10 | 90 |  |
| C=C1C[C@@]23CC[C@H]4[C@@](C)(CCC[C@@]4(C)C(=O)OC)[C@@H]2CC[C@@H]1C3 [KAURENOIC ACID METHYL ESTER] | 25 | 90 |  |
| C=C1[C@@H]2CC[C@H]3[C@]4(C)CCC[C@@](C)(C(=O)Nc5ccccc5)[C@H]4CC[C@]3(C2)[C@H]1OC(C)=O | > 25 | 85 |  |
| C=C1C[C@@]23CC[C@H]4[C@@](C)(CCC[C@@]4(C)C(=O)OCc4ccccc4)[C@@H]2CC[C@@H]1C3 [KAURENOIC ACID BENZYL ESTER] | > 25 | 46 |  |
| C=C1[C@@H]2CC[C@H]3[C@]4(C)CCC[C@@](C)(C(=O)O)[C@H]4CC[C@]3(C2)[C@H]1O | > 25 | 100 |  |
| C[C@@]12CCC[C@@](C)(C(=O)OCc3ccccc3)[C@H]1CC[C@]13CC(=O)[C@H](CC[C@H]12)C3 | 12 | 95 |  |
| C[C@@]12CCC[C@@](C)(C(=O)OC[Si](C)(C)C)[C@H]1CC[C@]13CC(=O)O[C@H](CC[C@H]12)C3 | 5 | 95 | Dose-dependent effect |
| C=C1C[C@@]23CC[C@@H]4[C@](C)(C(=O)OC)CCC[C@@]4(C)C2=CC[C@@H]1C3 [GRANDIFLORENIC ACID METHYL ESTER] | 5 | 100 | Dose-dependent effect |
| COC(=O)[C@]1(C)CCC[C@@]2(C)[C@@H]3CC[C@@H]4C[C@@]3(CC[C@@H]21)C(=O)OC4=O | > 25 | 95 |  |
| COC(=O)[C@]1(C)CCC[C@@]2(C)[C@@H]3CC[C@@H]4C[C@@]3(CC[C@@H]21)C[C@@]4(O)CO | 5 | 69 |  |
| C=C1[C@@H]2CC[C@H]3[C@]4(C)CCC[C@@](C)(C(=O)OC)[C@H]4CC[C@]3(C2)[C@H]1O | 5 | 97 | Dose-dependent effect |
| C=C1C[C@@]23CC[C@@H]4[C@](C)(CO)CCC[C@@]4(C)C2=CC[C@@H]1C3 | > 25 | 50 |  |
| C=C1C[C@@]23CC[C@@H]4[C@](C)(COC(C)=O)CCC[C@@]4(C)[C@@H]2CC[C@@H]1C3 | 12 | 99 |  |
| C=C1C(=O)[C@@]23CC[C@H]4[C@@](C)(CCC[C@@]4(C)C(=O)OC)[C@@H]2CC[C@@H]1C3 | 4 | 32 |  |
| COC(=O)[C@]1(C)CCC[C@@]2(C)C3=CC[C@@H]4C[C@@]3(CC[C@H]12)C[C@]4(O)CO | > 25 | 35 |  |

Reference: ChEMBL document CHEMBL1759881, “Synthesis and anti-inflammatory activity of ent-kaurene derivatives” (Eur J Med Chem, 2011)
